# Measurements reported in PubChem BioAssay AID449763 (Sanford-Burnham Center for Chemical Genomics, 2010).
# The whole screen tested about 330,000 compounds, of which about 1,100 (0.33%) were called active. For the sample, actives were picked, then their nearest neighbours and some compounds at random. A number with no mark means an inactive call.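 How the source made its calls: active means at 10 µM dose, activation of 40% or more, normalized to positive control; inactive means the rest.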
# Assay: PERK-eIF2a-CHOP pathway stimulators – cell-based, CHO-CHOP luciferase reporter, luminescence, uHTS, primary screen (AID 449763);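 further: 100% = tunicamycin at 10 µg/mL and 0% = DMSO alone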
# Conditions: UPR activation, at 10 µM, stronger effect = higher value, percent of tunicamycin response over DMSO baseline
# In short: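 Test system: CHO-CHOP cells, stable luciferase reporter of PERK-eIF2a-CHOP signalling | Quantity: 500 CHO-CHOP cells per well | Buffer or medium: F12 plus 10% serum | Compound dosing: 10 µM single point, 0.5% DMSO | Schedule: 6 h compound treatment, 37 °C | Signal: Luciferase luminescence | Control set: Tunicamycin high control, DMSO low control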
row,SMILES,activation
1,O=C1NC(=O)N(Cc2ccco2)C(=O)/C1=C\c1ccc(-c2ccc(F)cc2)o1,0.772%
2,O=C(O)COc1ccccc1/C=C1\C(=O)NC(=O)N(CCC2=CCCCC2)C1=O,-0.189%
3,O=C1NC(=O)N(CCc2ccc(F)cc2)C(=O)/C1=C/C=C/c1ccccc1,75.4% (active)
4,Cc1cc(N2C(=O)C3CCCN3C2c2ccc(Cl)c(Cl)c2)no1 (stereo not given),-0.781%
5,COc1cccc(-c2nc3ccc(N4CCN(C)CC4)cc3[nH]2)c1,-6.37%
